Reference: article PMC9378630 (Chemmedchem, 2022)
Several values for one entry are separate records, joined by “and”; a condition that tells them apart may be missing. Identical values can stand only once. Like-named read-outs stand apart in the source and are kept apart here.

Experiments:
[1] = AlamarBlue cytotoxicity assay in IMR-90 fibroblasts; assay type: cell-based, human; conditions: human, IMR-90 lung fibroblast cells
Method in brief: (§1)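 IMR-90 lung fibroblasts cultured 2 weeks in EMEM + 10% FBS, split 2–4 days before use, trypsin-EDTA detached and resuspended in culture medium. Added to test compound (2.2x in Low/Low buffer). 8 half-log concentrations, 100 μM to 32 nM final, in duplicate. AlamarBlue added, 37 °C, fluorescence 560/590 nm read every 30 min over 7 h. IC50 from concentration-response fit.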

[2] = AlamarBlue cytotoxicity assay in human sperm; assay type: cell-based; conditions: human, human sperm
Method in brief: (§2)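 Sperm isolated by centrifugation: liquefied at 37 °C, HTF-washed twice, 800×g, resuspended in Low/Low (low pH/low K+) buffer. Mixed with test compound (2.2x in Low/Low). 8 half-log concentrations, 100 μM to 32 nM final, in duplicate. AlamarBlue at 37 °C, 560/590 nm fluorescence every 15 min over 3 h. IC50 from concentration-response fit.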

[3] = biological target: T1, CatSper (Homo sapiens, UniProt Q7RTX7+Q86XQ3+Q8NEC5+Q96P56); assay: Progesterone-induced calcium uptake; assay type: cell-based
[4] = biological target: T2, human SLO3 and LRRC52 (Homo sapiens, UniProt A8MYU2); assay type: cell-based; conditions: for hSLO3 current in the presence of compound, % of control: 10 μM, +60 mV, n=5 cells, mean±SD in text; for inhibition at 10 µM: HEK293, read-out: Inhibition at 10 μM [%] hSlo3
T2 sequence (A8MYU2 1-1149): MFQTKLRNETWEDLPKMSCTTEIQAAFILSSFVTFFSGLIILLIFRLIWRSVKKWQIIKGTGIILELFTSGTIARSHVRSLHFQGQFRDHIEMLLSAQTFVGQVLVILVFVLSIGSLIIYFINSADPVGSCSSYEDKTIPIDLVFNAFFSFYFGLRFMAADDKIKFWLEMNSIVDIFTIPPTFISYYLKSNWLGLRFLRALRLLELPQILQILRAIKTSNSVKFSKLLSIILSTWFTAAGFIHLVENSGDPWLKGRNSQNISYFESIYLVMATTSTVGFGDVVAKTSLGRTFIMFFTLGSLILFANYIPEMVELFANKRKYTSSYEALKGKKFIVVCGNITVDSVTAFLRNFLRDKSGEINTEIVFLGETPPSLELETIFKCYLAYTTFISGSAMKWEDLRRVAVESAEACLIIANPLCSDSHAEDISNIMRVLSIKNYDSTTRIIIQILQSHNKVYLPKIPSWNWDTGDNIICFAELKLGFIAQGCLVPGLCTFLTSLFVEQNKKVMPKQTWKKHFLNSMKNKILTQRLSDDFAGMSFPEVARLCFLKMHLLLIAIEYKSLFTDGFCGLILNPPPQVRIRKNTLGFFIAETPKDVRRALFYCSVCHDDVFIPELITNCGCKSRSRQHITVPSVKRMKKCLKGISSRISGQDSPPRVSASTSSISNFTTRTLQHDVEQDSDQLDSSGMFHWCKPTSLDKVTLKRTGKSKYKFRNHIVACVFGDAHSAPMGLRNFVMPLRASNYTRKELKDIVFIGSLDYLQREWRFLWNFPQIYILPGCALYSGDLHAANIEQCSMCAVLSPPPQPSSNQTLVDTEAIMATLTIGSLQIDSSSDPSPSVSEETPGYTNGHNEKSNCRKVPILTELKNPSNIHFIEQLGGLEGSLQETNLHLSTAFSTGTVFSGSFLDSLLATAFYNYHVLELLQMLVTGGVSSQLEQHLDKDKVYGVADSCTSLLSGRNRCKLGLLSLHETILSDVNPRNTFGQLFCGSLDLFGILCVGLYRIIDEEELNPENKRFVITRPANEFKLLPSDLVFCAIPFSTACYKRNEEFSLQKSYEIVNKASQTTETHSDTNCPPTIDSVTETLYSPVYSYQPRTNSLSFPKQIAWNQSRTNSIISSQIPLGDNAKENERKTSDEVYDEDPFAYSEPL
T2 sequence (Q8N7C0 24-313 partner): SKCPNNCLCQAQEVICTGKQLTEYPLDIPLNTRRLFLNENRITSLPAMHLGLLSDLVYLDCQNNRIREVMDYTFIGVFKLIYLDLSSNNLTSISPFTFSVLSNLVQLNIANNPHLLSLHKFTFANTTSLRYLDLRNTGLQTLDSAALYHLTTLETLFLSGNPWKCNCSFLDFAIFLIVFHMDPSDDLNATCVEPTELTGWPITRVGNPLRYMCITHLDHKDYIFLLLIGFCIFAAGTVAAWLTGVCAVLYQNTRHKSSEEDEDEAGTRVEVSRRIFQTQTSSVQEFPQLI

[5] = biological target: hNav1.5 (Homo sapiens, UniProt Q14524); assay: hNav1.5 manual patch-clamp in CHO cells; assay type: cell-based; conditions: read-out: Inhibition at 10 μM [%] hNav1.5
[6] = biological target: hERG (Homo sapiens, UniProt Q12809); assay: hERG manual patch-clamp in HEK293 cells; assay type: cell-based; conditions: HEK293 cells expressing hERG
[7] = biological target: hCav1.2 (Homo sapiens, UniProt Q13936); assay: hCav1.2 FLIPR assay in stably expressing cell line; assay type: cell-based; conditions: read-out: Inhibition at 10 μM [%] hCav1.2
[8] = tested on: human sperm; assay: CASA: PGE1-induced hyperactivated motility; assay type: cell-based; conditions: 100 nM compound, 100 nM PGE1, HAM measured after 4 h
[9] = tested on: IMR‐90 fibroblasts; assay: AlamarBlue cytotoxicity assay in IMR-90 fibroblasts; assay type: cell-based, human; conditions: at concentrations fully inhibiting CatSper; AlamarBlue, 2 h
Method in brief: as §1

[10] = biological target: T1, CatSper; assay: Whole cell patch clamp electrophysiology of ICatSper in human sperm; assay type: cell-based; conditions: for Inhibition (block) of the inward ICatSper: 10 μM compound, human sperm, CsDVF
Method in brief: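 Swim-up sperm, seal at cytoplasmic droplet in HS buffer (pH 7.4), 12–18 MΩ pipettes with CsDVF internal. Break-in by 1 ms 450 mV pulses. Control current in CsDVF bath, then 10 μM compound for ~8–10 s. Ramp −80 to +80 mV from 0 mV every 3 s. Current density at ±80 mV, room temperature. Washout with CsDVF.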

[11] = tested on: human sperm; assay: CASA: progesterone-induced hyperactivated motility; assay type: cell-based; conditions: 10 μM compound, 100 nM progesterone, HAM measured after 4 h
[12] = tested on: human sperm; assay: Computer-aided sperm analysis; assay type: cell-based; conditions: 10 μM, 4 h incubation with human sperm
Method in brief: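 Motile sperm selected by swim-up into bicarbonate-free HAM's-F10 (37 °C, 5% CO2, 1 h), ≥10×10^6 cells/mL. Incubated 4 h with increasing test compound concentrations. CASA at 37 °C gives total and progressive motility from VAP, VSL, VCL, LIN and STR, as % of population. ≥10 fields/≥200 cells. Mean±SEM of ≥3 experiments; one-way ANOVA with Dunnett's test.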

[13] = biological target: T1, CatSper; conditions: reported previously; cited from earlier work
[14] = tested on: human sperm; assay: AlamarBlue cytotoxicity assay in human sperm; assay type: cell-based; conditions: human sperm and IMR‐90 fibroblasts
Method in brief: as §2

[15] = read-out: Inhibition (block) of the inward ICatSper
[16] = read-out: Inhibition at 10 μM [%] CatSper

Chain of hCav1.2 (Q13936 whole entry): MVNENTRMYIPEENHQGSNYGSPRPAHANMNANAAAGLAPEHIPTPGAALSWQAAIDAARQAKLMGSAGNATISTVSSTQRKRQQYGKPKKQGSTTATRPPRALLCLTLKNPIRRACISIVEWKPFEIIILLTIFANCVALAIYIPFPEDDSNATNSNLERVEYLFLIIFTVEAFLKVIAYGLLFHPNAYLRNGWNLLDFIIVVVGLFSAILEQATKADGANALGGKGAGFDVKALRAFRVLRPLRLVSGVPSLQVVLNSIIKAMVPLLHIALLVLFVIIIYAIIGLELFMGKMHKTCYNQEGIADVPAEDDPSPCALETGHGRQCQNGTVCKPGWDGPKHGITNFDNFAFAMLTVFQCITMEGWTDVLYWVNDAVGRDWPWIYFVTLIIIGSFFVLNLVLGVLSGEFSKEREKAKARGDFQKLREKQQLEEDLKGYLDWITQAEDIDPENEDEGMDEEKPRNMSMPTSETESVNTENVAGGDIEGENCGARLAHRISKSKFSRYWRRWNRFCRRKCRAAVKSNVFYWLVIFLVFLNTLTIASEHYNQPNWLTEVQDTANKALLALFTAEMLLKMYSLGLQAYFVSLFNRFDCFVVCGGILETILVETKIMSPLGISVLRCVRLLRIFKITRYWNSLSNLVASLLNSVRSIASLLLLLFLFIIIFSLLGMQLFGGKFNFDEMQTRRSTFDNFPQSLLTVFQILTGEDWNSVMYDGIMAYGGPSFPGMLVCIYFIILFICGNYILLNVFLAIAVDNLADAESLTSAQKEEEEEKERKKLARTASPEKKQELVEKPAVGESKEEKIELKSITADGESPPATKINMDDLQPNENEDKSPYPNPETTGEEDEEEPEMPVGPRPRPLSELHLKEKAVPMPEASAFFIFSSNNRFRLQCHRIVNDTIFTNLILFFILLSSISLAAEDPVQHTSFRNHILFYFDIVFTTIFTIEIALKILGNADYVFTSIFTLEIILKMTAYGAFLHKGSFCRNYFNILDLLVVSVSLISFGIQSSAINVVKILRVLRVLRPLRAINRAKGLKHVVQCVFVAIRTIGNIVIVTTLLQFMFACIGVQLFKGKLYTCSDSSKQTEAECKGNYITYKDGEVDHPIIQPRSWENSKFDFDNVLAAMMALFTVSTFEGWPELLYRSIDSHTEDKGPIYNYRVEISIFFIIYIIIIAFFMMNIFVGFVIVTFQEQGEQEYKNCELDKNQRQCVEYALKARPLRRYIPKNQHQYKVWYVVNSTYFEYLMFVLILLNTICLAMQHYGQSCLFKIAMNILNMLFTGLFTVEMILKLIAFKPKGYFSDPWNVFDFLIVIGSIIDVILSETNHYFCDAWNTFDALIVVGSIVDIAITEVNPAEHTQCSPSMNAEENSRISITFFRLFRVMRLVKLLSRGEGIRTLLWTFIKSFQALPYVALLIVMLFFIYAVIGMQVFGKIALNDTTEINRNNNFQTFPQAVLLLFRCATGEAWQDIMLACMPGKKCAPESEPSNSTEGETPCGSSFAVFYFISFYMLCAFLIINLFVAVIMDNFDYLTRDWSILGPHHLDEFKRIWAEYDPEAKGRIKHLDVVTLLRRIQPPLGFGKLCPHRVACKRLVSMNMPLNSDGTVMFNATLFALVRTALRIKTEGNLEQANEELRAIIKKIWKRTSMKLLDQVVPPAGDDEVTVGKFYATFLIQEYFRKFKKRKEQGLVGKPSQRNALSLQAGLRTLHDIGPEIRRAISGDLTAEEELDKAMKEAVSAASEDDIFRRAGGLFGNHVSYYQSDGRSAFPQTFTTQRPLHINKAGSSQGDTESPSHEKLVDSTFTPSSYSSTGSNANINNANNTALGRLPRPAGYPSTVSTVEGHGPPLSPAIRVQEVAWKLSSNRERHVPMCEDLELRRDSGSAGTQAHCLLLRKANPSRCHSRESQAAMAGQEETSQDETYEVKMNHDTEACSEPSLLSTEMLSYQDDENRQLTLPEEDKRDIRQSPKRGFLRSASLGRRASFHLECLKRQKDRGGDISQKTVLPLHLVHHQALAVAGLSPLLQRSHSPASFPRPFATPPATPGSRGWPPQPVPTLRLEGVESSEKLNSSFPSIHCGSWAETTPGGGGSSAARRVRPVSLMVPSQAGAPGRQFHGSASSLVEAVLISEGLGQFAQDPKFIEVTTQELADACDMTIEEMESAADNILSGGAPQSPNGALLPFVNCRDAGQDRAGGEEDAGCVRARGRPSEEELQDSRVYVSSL
Chain of hERG (Q12809 whole entry): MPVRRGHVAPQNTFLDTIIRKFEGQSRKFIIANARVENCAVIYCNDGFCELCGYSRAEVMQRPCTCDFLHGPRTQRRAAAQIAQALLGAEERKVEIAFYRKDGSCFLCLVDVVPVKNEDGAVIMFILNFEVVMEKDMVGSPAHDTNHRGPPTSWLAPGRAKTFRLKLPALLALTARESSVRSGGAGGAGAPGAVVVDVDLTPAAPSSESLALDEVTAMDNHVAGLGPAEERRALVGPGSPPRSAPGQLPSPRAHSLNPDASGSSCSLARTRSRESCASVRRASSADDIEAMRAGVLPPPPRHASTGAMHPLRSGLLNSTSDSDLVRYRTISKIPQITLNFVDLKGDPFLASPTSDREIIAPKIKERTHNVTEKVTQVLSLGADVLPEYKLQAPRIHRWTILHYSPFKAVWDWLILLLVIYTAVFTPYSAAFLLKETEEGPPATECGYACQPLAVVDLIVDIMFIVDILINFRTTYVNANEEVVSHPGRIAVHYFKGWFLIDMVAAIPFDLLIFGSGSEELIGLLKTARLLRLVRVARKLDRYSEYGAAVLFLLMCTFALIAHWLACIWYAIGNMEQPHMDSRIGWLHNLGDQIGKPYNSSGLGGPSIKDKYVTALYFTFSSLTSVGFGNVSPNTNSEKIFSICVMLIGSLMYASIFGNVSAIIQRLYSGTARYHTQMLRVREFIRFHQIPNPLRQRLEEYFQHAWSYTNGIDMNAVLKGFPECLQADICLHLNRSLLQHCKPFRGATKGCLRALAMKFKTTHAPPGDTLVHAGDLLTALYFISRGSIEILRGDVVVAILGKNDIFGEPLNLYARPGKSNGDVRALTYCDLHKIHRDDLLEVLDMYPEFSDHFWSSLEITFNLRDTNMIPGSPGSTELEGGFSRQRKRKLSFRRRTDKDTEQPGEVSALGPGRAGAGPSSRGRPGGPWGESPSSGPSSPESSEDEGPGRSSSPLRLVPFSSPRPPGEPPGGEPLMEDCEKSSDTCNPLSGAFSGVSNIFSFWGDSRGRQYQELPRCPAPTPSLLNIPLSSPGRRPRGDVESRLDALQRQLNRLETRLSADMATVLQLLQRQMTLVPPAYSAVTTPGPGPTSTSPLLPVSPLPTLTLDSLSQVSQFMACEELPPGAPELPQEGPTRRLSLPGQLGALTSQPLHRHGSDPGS

SMILES | IC50 [3] [µM] | hSLO3 current in the presence of compound, % of control [4] | inhibition at 10 µM [10, 15] [%] | inhibition at 10 µM [10, 16] [%] | IC50 at 7 h [1] [µM] | IC50 at 3 h [2] [µM] | inhibition at 10 µM [5] [%] | inhibition at 10 µM [7] [%] | further results
N=C(N)NC(=O)c1nc(Cl)c(N)nc1N [1 d, amiloride, reference compound] | > 100 |  |  |  |  |  |  |  | 
OC1(c2ccc(Cl)cc2)CCN(Cc2c[nH]c3ccccc23)CC1 [2 a, 4‐(4‐Chlorophenyl)‐1‐(1H‐indol‐3‐ylmethyl)‐4‐piperidinol] | 7.5 ± 1.3 |  | 65 | 73 | > 100 | > 100 | 77 | 39 | Inhibition of PGE1-induced HAM [8]: greatly reduced HAM; Effect on IMR‐90 viability [9]: reduce viability slightly; inhibition at 10 µM [6]: 100%
c1ccc(CN2CCC(c3c[nH]c4ccccc34)CC2)cc1 [2 l, 3‐(1‐benzylpiperidin‐4‐yl)‐1H‐indole] | > 100 |  |  |  |  |  |  |  | 
CN1CCCC(n2nc(Cc3ccc(Cl)cc3)c3ccccc3c2=O)CC1 (stereo not drawn) [6 a, azelastine, reference compound] | 5.4 ± 0.4 |  |  |  |  |  |  |  | 
O=c1c2ccccc2c(Cc2ccc(Cl)cc2)nn1C1CCCNCC1 (stereo not drawn) [6 b, 2‐(Azepan‐4‐yl)‐4‐(4‐chlorobenzyl)phthalazin‐1(2H)‐one] | 8.3 ± 1.1 | 66.3±8.5 % of control |  | 100 | 68 ± 5 | 84 ± 10 |  |  | Effect on IMR‐90 viability [9]: reduce viability slightly; Reduction of progesterone-induced HAM [11]: statistically significant; Inhibition (block) of the inward ICatSper [10]: near complete inhibition
CCN(CC)CCNC(=O)C1CCN(c2ccc3nnc(-c4cccc(C)c4)n3n2)CC1 [7 a, N ‐(2‐(Diethylamino)ethyl)‐1‐(3‐(m–tolyl)‐[1,2,4]triazolo[4,3‐b]pyridazin‐6‐yl)piperidine‐4‐carboxamide] | 20 ± 1 |  | 89 |  | > 100 | > 100 |  | -9 | Reduction of progesterone-induced HAM [11]: statistically significant; Progressive motility (CASA) [12]: substantially reduced; Total motility (CASA) [12]: substantially reduced; hSLO3 current in the presence of compound, % of control ([4]; 10 µM): 37.5±5.6 % of control and 38 % of control
COCC(=O)O[C@]1(CCN(C)CCCc2nc3ccccc3[nH]2)CCc2cc(F)ccc2[C@@H]1C(C)C [Mibefradil, reference compound] |  |  |  |  | 22 ± 1 | 25 ± 2 |  |  | Reversibility of CatSper block [13]: irreversible loss of channel function; Separation between potencies for blocking calcium influx and cytotoxicity [14]: low separation

Continued, in another order:

IC50 [3] [µM] | hSLO3 current in the presence of compound, % of control [4] | inhibition at 10 µM [10, 15] [%] | inhibition at 10 µM [10, 16] [%] | SMILES | IC50 at 7 h [1] [µM] | IC50 at 3 h [2] [µM] | inhibition at 10 µM [5] [%] | inhibition at 10 µM [7] [%] | further results
5.4 ± 0.6 | 101.5±6.4 % of control |  |  | NC(N)=NC(=O)c1nc(Cl)c(N2CCCCCC2)nc1N [1 a, 3‐Amino‐5‐(azepan‐1‐yl)‐6‐chloro‐N‐(diaminomethylene)pyrazine‐2‐carboxamide] | > 100 | > 100 | 68 | 4 | inhibition at 10 µM [4]: -2%; inhibition at 10 µM [6]: 92%
3.6 ± 0.6 | 58.5±12.5 % of control |  | 96 | Cc1cc(C)c2nc(C)cc(NCCc3ccccc3)c2c1 [3 a, 2,6,8‐Trimethyl‐N‐(2‐phenylethyl)‐4‐quinolinamine] | 96 ± 5 | > 100 | 94 | 10 | Inhibition (block) of the inward ICatSper [10]: near complete inhibition; inhibition at 10 µM [4]: 42%; inhibition at 10 µM [6]: 100%
4.9 ± 0.6 |  | 84 | 83 | O=C(Nc1cccc(C(F)(F)F)c1)N1CCN(c2cccc(C(F)(F)F)c2)CC1 [4 a, N ,4‐Bis(3‐(trifluoromethyl)phenyl)piperazine‐1‐carboxamide] | > 100 | > 100 | 95 | 65 | Reduction of progesterone-induced HAM [11]: statistically significant; Progressive motility (CASA) [12]: substantially reduced; Total motility (CASA) [12]: substantially reduced; hSLO3 current in the presence of compound, % of control ([4]; 10 µM): 24.6±9.1 % of control and 25 % of control; inhibition at 10 µM [4]: 75%
3.4 ± 0.4 | 83.2±7.8 % of control | 47 |  | N=c1n(CCN2CCCCC2)c2ccccc2n1CC(O)c1cccc(Br)c1 (stereo not drawn) [5 f, 1‐(3‐Bromophenyl)‐2‐(2‐imino‐3‐(2‐(piperidin‐1‐yl)ethyl)‐2,3‐dihydro‐1H‐benzo[d]imidazol‐1‐yl)ethan‐1‐ol] | 83 ± 14 | > 100 |  |  | Progressive motility (CASA) [12]: substantially reduced; Total motility (CASA) [12]: substantially reduced; Reversibility of ICatSper block on washout ([10]; washed out with CsDVF after 10 μM compound): apparent irreversible loss of channel function
